This note sets out measurements from ChEMBL document CHEMBL3228020, “Improved antitumor effects in 3'-branched homologues of 2'-deoxythioguanosine. Synthesis and evaluation of thioguanine nucleosides of 2,3-dideoxy-3-(hydroxymethyl)-D-erythro-pentofuranose” (J Med Chem, 1979).

Calls of active or inactive are those of the source. No cut-off for these calls is given here.

For series [1], the system named is Mus musculus. Put plainly: Acid-insoluble DNA incorporation in mouse Mecca lymphosarcoma ascite tumor allografted in AKD2F1 mouse assessed per mg of DNA at 2.6 umol, ip after 4 hrs by scintillation counting analysis. In kind it is functional. In outline: (§1)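 Female AKD2F1 mice (groups of 3) bearing 4-day Mecca lymphosarcoma ascites tumors; 2.6 μmol [35S]nucleoside ip, repeated after 2 h; peritoneal cells washed out 2 h later. Acid-insoluble nucleic acid extracted in 10% NaCl at 100 °C, RNA removed by alkali; DNA digested with DNase I then phosphodiesterase I at 37 °C; paper chromatography, spots counted by scintillation.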

Series [2] deals with WIL2. Put plainly: Antiproliferative activity against human WIL2 cells assessed as decrease in cell number at 100 to 300 uM measured every 24 hrs by electronic particle counting analysis in presence of 10% dialyzed horse serum. In kind it is functional, cell-based. In outline: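 WI-L2 cells in RPMI 1640 + 10% dialyzed horse serum with penicillin/streptomycin; log-phase cells (2×10^5/mL) mixed 1:1 with double-strength drug medium at several concentrations, duplicate cultures, counted every 24 h by electronic particle counter.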

Series [3] is described as follows: Stability in RPMI 1640 after 20 mins in presence of 10% fetal calf serum. The format is physicochemical. As to conditions: cattle. In outline:
(§2)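 Nucleosides incubated without cells in RPMI 1640 containing 10% fetal calf serum or 10% dialyzed horse serum, 20 min or 24 h; cleavage to thioguanine monitored.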

Series [4] can be described thus: Stability in RPMI 1640 assessed as formation of thioguanine after 24 hrs in presence of 10% dialyzed horse serum. The format is physicochemical. The procedure, abridged:
as §2

For series [5], the species on record is Mus musculus. Put plainly: Acid-soluble DNA incorporation in mouse Mecca lymphosarcoma ascite tumor allografted in AKD2F1 mouse assessed as snake venome 5'-nucleotidase-mediated nucleotide hydrolysis at 2.6 umol after 2 hrs. In kind it is functional. More on the design: scale not given: the % may be the effect or the level left. In outline: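 Female AKD2F1 mice bearing 4-day Mecca lymphosarcoma ascites were used in groups of three. Aliquots of the acid-soluble fraction were digested with crude Crotalus adamanteus venom (phosphodiesterase plus 5'-nucleotidase) for 2 h at 37 °C.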

The species entered for series [6] is Mus musculus. In words: Acid-soluble DNA incorporation in mouse Mecca lymphosarcoma ascite tumor allografted in AKD2F1 mouse assessed as detection of [35S] in nucleotide per mg of DNA at 2.6 umol after 4 hrs by scintillation counting analysis. The format is functional. The procedure, abridged: (§3)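 Same mouse dosing as the DNA study: 2.6 μmol [35S]nucleoside ip twice, 2 h apart, to AKD2F1 mice carrying Mecca lymphosarcoma ascites; cells harvested 2 h after the second dose. Acid-soluble fraction chromatographed on paper in 5% KH2PO4 with mercaptoethanol; nucleoside and nucleotide spots scintillation-counted, expressed per mg DNA.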

The species entered for series [7] is Mus musculus. Put plainly: Acid-insoluble DNA incorporation in mouse Mecca lymphosarcoma ascite tumor allografted in AKD2F1 mouse assessed as detection of [35S] in nucleotide at 2.6 umol after 4 hrs by scintillation counting analysis. In kind it is functional. In outline:
as §1

The species named for series [8] is Mus musculus. Put plainly: Acid-soluble DNA incorporation in mouse Mecca lymphosarcoma ascite tumor allografted in AKD2F1 mouse assessed as detection of [35S] in nucleoside per mg of DNA at 2.6 umol after 4 hrs by scintillation counting analysis. In kind it is functional. In outline: as §3
The species named for series [9] is Mus musculus. In words: Acid-soluble DNA incorporation in mouse Mecca lymphosarcoma ascite tumor allografted in AKD2F1 mouse assessed as wheat germ 3'-nucleotidase-mediated nucleotide hydrolysis at 2.6 umol after 1 hr. In kind it is functional. Set-up: scale not given: the % may be the effect or the level left. In outline:
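Acid-soluble fraction from mice dosed ip with 2.6 μmol [35S]nucleoside twice, 2 h apart. Aliquot treated with nucleotidase-free phosphodiesterase (pH 8.6, 1 h, 37 °C), then wheat germ 3'-nucleotidase (4 units, pH 5, 1 h, 37 °C); separated by paper chromatography and counted.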

Series [10] is described as follows: Stability in RPMI 1640 after 24 hrs in presence of 10% fetal calf serum. In kind it is physicochemical. As to conditions: cattle. In outline:
as §2

The test system of series [11] is WIL2. In words: Stability in human WIL2 cells assessed as formation of thioguanine. In kind it is ADME, cell-based. The procedure, abridged:
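WI-L2 cells incubated with labeled nucleoside; [35S]thioguanine formed was measured.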

For series [12], the species on record is Mus musculus. Put plainly: Acid-insoluble DNA incorporation in mouse Mecca lymphosarcoma ascite tumor allografted in AKD2F1 mouse assessed as detection of [35S] in nucleoside at 2.6 umol after 4 hrs by scintillation counting analysis. In kind it is functional. In outline:
as §1

In the case of `Nc1nc2c(ncn2[C@@H]2C[C@H](CO)[C@@H](CO)O2)c(=S)[nH]1`, the Activity came out at 2.42 nmol in series [1]; 95.2% in series [5]; 29.8 nmol in [6]; 9% in series [7]; 15.6 nmol in [8]; 0% in [9]. Also, in [12], the Activity is listed as 91%. Moreover, the result in [2] was Active. Further, the Stability result is “Stable” in [3], “Stable” in series [4], “Unstable” in series [10] and “Stable” in [11].

`Nc1nc2c(ncn2[C@H]2C[C@H](CO)[C@@H](CO)O2)c(=S)[nH]1`: the Activity came to 2.36 nmol in series [1]; 94.8% in series [5]; 30.3 nmol in [6]; 10% in series [7]; 29.1 nmol in [8]; 0% in series [9]. In addition, the Activity in [12] was 90%. Further, the Stability result was “Stable” in [3], “Stable” in [4], “Unstable” in series [10] and “Stable” in series [11].

On to `Nc1nc2c(ncn2[C@@H]2C[C@H](O)[C@@H](CO)O2)c(=S)[nH]1`, for which the Activity in [1] is 0.84 nmol; in [5], 95.7%; in [6], 6.4 nmol; in series [7], 40%; in series [8], 10.4 nmol; in [9], 2%. In addition, the Activity in [12] was determined as 60%. In addition, the result in series [2] was Active. Moreover, the Stability entry in [3] is “Stable”; in series [4] it was “Stable”; in series [10], “Unstable”; in series [11], “Stable”.
